Measurements taken from ChEMBL document CHEMBL3112446, “Discovery and optimization of a new class of pyruvate kinase inhibitors as potential therapeutics for the treatment of methicillin-resistant Staphylococcus aureus infections” (Bioorg Med Chem, 2014).
Values after ≈ are worked out from the molar mass of the structure shown.

Columns and labels:
Staphylococcus aureus [1] = experiment: Inhibition of methicillin-resistant Staphylococcus aureus pyruvate kinase at 10 uM
In short: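 His-tagged MRSA PK. Compounds diluted in 100% DMSO. Percent inhibition reported at the highest concentration tested, 10 µM.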

[2] = Inhibition of methicillin-resistant Staphylococcus aureus pyruvate kinase
In short: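 His-tagged MRSA PK. Compounds diluted in 100% DMSO. IC50 calculated from a triplicate 15-point titration.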

Staphylococcus aureus [3] = experiment: Antibacterial activity against Staphylococcus aureus ATCC 29213 by two fold serial dilution method; assay type: functional
[4] = biological target: Pyruvate kinase PKLR (Homo sapiens) (UniProt P30613); experiment: Inhibition human pyruvate kinase R at 10 uM
In short: (§1)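 His-tagged recombinant human PK isoforms were used. Compounds were diluted in 100% DMSO and tested at 10 µM, the highest concentration tested. Values are percent inhibition of enzymatic activity.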

[5] = biological target: Pyruvate kinase PKLR (Homo sapiens) (UniProt P30613); experiment: Inhibition human pyruvate kinase L at 10 uM; in short: as §1
[6] = biological target: Pyruvate kinase PKM (Homo sapiens) (UniProt P14618); experiment: Inhibition human pyruvate kinase M2 at 10 uM; in short: as §1
[7] = biological target: Pyruvate kinase PKM (Homo sapiens) (UniProt P14618); experiment: Inhibition human pyruvate kinase M1 at 10 uM; in short: as §1

Chain of Pyruvate kinase PKM (Homo sapiens) (P14618 2-531 limits assumed): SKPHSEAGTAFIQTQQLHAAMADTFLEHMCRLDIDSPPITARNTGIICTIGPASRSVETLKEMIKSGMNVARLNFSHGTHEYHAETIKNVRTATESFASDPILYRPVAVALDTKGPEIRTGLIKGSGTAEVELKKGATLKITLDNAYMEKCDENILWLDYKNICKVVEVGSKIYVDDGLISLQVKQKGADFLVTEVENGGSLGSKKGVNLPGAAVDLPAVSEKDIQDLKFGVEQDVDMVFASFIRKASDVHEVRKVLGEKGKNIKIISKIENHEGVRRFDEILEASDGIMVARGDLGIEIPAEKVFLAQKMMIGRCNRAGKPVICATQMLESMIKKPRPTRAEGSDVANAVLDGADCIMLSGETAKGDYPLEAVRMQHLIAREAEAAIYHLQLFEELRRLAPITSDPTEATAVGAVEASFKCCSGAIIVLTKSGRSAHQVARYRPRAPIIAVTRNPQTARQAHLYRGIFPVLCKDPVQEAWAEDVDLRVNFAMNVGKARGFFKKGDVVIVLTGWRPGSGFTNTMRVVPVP
Chain of Pyruvate kinase PKLR (Homo sapiens) (P30613 whole entry, looked up, canonical isoform): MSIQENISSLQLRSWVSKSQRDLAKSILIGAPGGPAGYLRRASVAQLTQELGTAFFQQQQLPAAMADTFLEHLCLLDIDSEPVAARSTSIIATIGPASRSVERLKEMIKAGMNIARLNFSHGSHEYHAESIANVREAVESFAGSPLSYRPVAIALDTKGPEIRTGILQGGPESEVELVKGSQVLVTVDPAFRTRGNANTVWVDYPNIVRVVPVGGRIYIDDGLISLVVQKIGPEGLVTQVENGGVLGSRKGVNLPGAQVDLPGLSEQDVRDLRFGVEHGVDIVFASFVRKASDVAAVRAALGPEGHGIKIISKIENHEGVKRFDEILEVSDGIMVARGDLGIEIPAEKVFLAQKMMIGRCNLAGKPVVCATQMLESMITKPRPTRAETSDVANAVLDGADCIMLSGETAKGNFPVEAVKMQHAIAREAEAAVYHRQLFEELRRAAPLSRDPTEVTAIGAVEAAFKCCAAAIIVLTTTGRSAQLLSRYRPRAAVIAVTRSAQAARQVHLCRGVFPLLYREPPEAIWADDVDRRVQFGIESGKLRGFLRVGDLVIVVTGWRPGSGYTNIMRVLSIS

Structure (SMILES) | inhibition (Staphylococcus aureus [1]) [%] | IC50 ([2]; read-out: IC50) [nM] | MIC>98 (Staphylococcus aureus [3]) [µg/mL] | inhibition [4] [%] | inhibition [5] [%] | inhibition [6] [%] | inhibition [7] [%] | IC50 [2]
Cn1c(C#Cc2cc3ccc(Br)cc3n2C)cc2ccc(Br)cc21 | 27 | – | – | – | – | – | – | –
Brc1ccc2cc(-c3cc4cc(-c5ccccc5)ccc4[nH]3)[nH]c2c1 | – | 2.2 | >64 | – | – | – | – | –
Brc1ccc2[nH]c(-c3cc4cc(Br)c(Br)cc4[nH]3)cc2c1 | – | 1.6 | 1 (≈ 2.13 µM) | – | – | – | – | –
Brc1ccc2cc(C#Cc3cc4ccc(Br)cc4[nH]3)[nH]c2c1 | – | 2.4 | >64 | – | – | – | – | –
Brc1cc2cc(-c3cc4ccccc4[nH]3)[nH]c2cc1Br | 39 | – | – | – | – | – | – | –
Brc1ccc2cc(-c3cc4ccccc4[nH]3)[nH]c2c1 | – | 21.4 | 2 (≈ 6.43 µM) | – | – | – | – | –
CN1CCN(CCn2c(-c3cc4ccc(Br)cc4[nH]3)cc3cc(Br)ccc32)CC1 | 100 | 2 | 4 (≈ 7.75 µM) | 26.1 | 16.8 | 1.7 | 3.2 | –
Brc1ccc2cc(/C=C/c3cc4ccc(Br)cc4[nH]3)[nH]c2c1 | – | 3.9 | >64 | – | – | – | – | –
Brc1ccc2[nH]c(C#Cc3cc4ccc(Br)cc4[nH]3)cc2c1 | 86.3 | 4.7 | 16 (≈ 38.6 µM) | 27.8 | 14 | 8.7 | 19.5 | –
Brc1ccc2cc(-c3nc4ccccc4s3)[nH]c2c1 | 89.8 | 152 | >64 | 21.6 | 7.8 | 3 | 12.4 | –
Brc1ccc2[nH]c(-c3nc4ccc(Br)cc4s3)cc2c1 | – | 4.1 | >64 | – | – | – | – | –
Brc1ccc2[nH]c(-c3nc4ccccc4s3)cc2c1 | – | 358 | >64 | – | – | – | – | –
O=C(Cn1c(-c2cc3ccc(Br)cc3[nH]2)cc2cc(Br)ccc21)N1CCOCC1 | – | 6 | >64 | – | – | – | – | –
Brc1ccc2[nH]c(-c3cc4cc(Br)ccc4[nH]3)cc2c1 | 71 | 3 | – | 24.4 | 9.8 | 0.5 | 12.3 | –
Brc1ccc2[nH]c(CCc3cc4ccc(Br)cc4[nH]3)cc2c1 | – | 6.3 | >64 | – | – | – | – | –
Brc1ccc2[nH]c(-c3cc4ccccc4[nH]3)cc2c1 | 36 | – | – | – | – | – | – | –
Brc1ccc2[nH]c(/C=C/c3cc4ccc(Br)cc4[nH]3)cc2c1 | – | 4.1 | >64 | – | – | – | – | –
Cn1c(-c2cc3ccc(Br)cc3[nH]2)cc2cc(Br)ccc21 | 99 | 1 | >64 | 2.7 | 2.8 | 9.1 | 13.9 | –
Brc1ccc2cc(-c3cccc(-c4cc5ccccc5[nH]4)c3)[nH]c2c1 | 36 | – | – | – | – | – | – | –
OCCn1c(-c2cc3ccc(Br)cc3[nH]2)cc2cc(Br)ccc21 | 101 | 1.3 | 2 (≈ 4.61 µM) | 25.2 | 6.8 | 12.1 | 14.6 | –
Brc1ccc2cc(C#Cc3cc4ccccc4[nH]3)[nH]c2c1 | – | 7.1 | >64 | – | – | – | – | –
Brc1ccc2cc(-c3ccc(-c4cc5ccccc5[nH]4)cc3)[nH]c2c1 | – | 5.6 | >64 | – | – | – | – | –
Cn1c(C#Cc2cc3ccc(Br)cc3[nH]2)cc2ccc(Br)cc21 | – | 13.7 | >64 | – | – | – | – | –
Brc1ccc2[nH]c(-c3cc4ccccc4o3)cc2c1 | 45 | – | – | – | – | – | – | –
O=C(O)Cn1c(-c2cc3ccc(Br)cc3[nH]2)cc2cc(Br)ccc21 | – | 11.1 | >64 | – | – | – | – | –
Brc1ccc2cc(-c3cc4ccccc4s3)[nH]c2c1 | – | 14 | >64 | – | – | – | – | –
Cn1c(-c2cc3cc(Br)ccc3[nH]2)cc2ccc(Br)cc21 | 25 | – | – | – | – | – | – | Not Active
